Assays:
Type in all cases: nucleic-acid assay
Quadruplex DNA [1] = test: Stabilization of 5'-FAM and 3'-TAMRA-labeled c-KIT1 G-quadruplex (unknown origin) assessed as change in melting temperature at 1 uM by FRET assay; conditions: unidentified
Procedure, shortened: (§1)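 FRET melting of dual-labelled (5′-FAM/3′-TAMRA) promoter quadruplexes or duplex in 60 mM potassium cacodylate buffer, pH 7.4. ΔTm is taken against ligand-free Tm. The ligand was tested across a concentration series. Maximum measurable Tm is 93 °C.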

Quadruplex DNA [2] = test: Stabilization of 5'-FAM and 3'-TAMRA-labeled c-KIT2 G-quadruplex (unknown origin) assessed as change in melting temperature at 1 uM by FRET assay; conditions: unidentified; procedure, shortened: as §1
dsDNA = test: Stabilization of 5'-FAM and 3'-TAMRA-labeled dsDNA (unknown origin) assessed as change in melting temperature at 1 uM by FRET assay; procedure, shortened: as §1
Quadruplex DNA [3] = test: Stabilization of 5'-FAM and 3'-TAMRA-labeled c-MYC G-quadruplex (unknown origin) assessed as change in melting temperature at 1 uM by FRET assay; conditions: unidentified; procedure, shortened: as §1
Quadruplex DNA [4] = test: Stabilization of 5'-FAM and 3'-TAMRA-labeled k-RAS G-quadruplex (unknown origin) assessed as change in melting temperature at 1 uM by FRET assay; conditions: unidentified; procedure, shortened: as §1

- ΔTm (Quadruplex DNA [1]): 2.5 °C
- ΔTm (Quadruplex DNA [2]): 2.8 °C
- ΔTm (dsDNA): 0.5 °C
- ΔTm (Quadruplex DNA [3]): 4.5 °C
- ΔTm (Quadruplex DNA [4]): 3.8 °C
Compound: O=C(O)c1ccc(Nc2ccc(-c3ccc(Nc4ccc(C(=O)O)cc4)c4ccccc34)c3ccccc23)cc1

Reference: ChEMBL document CHEMBL4428054, “Synthesis of Fluorescent Binaphthyl Amines That Bind c-MYC G-Quadruplex DNA and Repress c-MYC Expression” (J Med Chem, 2016)
